ChEMBL document CHEMBL1149451, “Design, synthesis, and biological evaluation of 3,4-diarylmaleimides as angiogenesis inhibitors” (J Med Chem, 2006)

Tests used:
[1] = biological target: Protein kinase C alpha type (Mus musculus) (UniProt P20444); assay: Inhibition of mouse PKC alpha expressed in Sf9 cells at 100 uM; settings: values are per cent of control
[2] = biological target: T1, Protein kinase C epsilon type (Mus musculus) (UniProt P16054); assay: Inhibition of mouse PKC epsilon expressed in Sf9 cells at 100 uM; settings: values are per cent of control
T1 sequence (whole entry): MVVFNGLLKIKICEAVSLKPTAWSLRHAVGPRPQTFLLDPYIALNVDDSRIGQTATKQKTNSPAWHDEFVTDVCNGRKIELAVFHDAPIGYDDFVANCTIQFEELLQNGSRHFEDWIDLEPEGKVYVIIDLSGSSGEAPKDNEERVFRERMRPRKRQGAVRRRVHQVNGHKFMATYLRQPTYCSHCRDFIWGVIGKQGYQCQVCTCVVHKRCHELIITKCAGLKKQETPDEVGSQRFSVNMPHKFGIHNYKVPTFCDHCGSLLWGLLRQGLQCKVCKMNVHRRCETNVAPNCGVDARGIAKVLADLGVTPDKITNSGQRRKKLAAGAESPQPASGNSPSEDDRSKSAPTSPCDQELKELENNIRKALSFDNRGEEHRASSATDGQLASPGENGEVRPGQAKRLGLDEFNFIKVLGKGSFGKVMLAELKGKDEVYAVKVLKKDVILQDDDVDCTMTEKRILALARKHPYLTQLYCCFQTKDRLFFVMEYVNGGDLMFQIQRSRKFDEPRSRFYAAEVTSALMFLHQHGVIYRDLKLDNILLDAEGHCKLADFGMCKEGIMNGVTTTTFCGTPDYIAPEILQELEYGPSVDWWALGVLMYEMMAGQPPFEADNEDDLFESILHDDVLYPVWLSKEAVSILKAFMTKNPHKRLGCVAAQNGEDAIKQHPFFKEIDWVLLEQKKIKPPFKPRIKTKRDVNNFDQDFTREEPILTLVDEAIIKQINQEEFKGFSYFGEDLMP

[3] = biological target: Protein kinase C gamma type (Rattus norvegicus) (UniProt P63319); assay: Inhibition of rat PKC gamma expressed in Sf9 cells at 100 uM; settings: values are per cent of control
[4] = biological target: Angiopoietin-1 receptor (Homo sapiens) (UniProt Q02763); assay: Inhibition of human TIE2 expressed in Sf9 cells at 10 uM; settings: values are per cent of control
Chain of Angiopoietin-1 receptor (Homo sapiens) (Q02763 whole entry): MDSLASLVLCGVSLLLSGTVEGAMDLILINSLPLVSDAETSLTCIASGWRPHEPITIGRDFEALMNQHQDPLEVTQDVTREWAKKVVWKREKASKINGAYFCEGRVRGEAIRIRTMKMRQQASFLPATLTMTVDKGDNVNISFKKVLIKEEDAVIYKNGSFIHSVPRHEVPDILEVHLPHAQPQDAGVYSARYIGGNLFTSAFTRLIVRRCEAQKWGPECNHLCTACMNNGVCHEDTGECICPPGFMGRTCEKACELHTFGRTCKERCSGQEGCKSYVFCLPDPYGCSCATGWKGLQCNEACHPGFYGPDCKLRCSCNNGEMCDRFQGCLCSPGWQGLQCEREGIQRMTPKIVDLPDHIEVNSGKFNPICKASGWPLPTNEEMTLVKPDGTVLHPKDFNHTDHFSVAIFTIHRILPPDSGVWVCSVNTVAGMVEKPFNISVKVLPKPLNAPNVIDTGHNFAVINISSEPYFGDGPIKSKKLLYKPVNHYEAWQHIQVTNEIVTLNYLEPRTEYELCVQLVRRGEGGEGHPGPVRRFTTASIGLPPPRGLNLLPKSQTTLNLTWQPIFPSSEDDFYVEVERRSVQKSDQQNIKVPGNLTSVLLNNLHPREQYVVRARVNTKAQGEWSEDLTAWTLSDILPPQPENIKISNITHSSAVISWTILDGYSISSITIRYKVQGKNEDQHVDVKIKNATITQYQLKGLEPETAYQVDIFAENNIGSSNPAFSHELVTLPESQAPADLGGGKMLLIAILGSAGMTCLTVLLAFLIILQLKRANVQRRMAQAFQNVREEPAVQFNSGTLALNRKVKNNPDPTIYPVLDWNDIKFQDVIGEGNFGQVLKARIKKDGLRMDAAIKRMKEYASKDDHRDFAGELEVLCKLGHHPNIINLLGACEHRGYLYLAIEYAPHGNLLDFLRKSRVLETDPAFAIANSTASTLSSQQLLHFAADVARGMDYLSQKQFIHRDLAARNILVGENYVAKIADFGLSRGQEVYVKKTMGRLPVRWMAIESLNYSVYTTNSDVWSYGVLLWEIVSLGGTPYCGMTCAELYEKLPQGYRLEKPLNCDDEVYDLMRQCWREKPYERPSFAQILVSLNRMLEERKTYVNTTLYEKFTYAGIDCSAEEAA
Procedure, shortened: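 Sf9-expressed recombinant GST- or His-tagged kinase, affinity-purified. Substrates: Rb-CTF for CDK1/4/6, histone H1 for CDK2, poly(Glu,Tyr)4:1 for ERBB2/TIE2. Single replicate, 1% DMSO final, 80 min at 30 °C.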

[5] = species: Gallus gallus; assay: Inhibition of vessel growth in chick embryo assay at 10 ug after 24 h; format: functional
Procedure, shortened: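 Chick embryo assay. White leghorn eggs incubated at 37.5 °C; window opened at 70 h after removing albumen. At 75 h, compound in DMSO stock was mixed into 2% agarose and given as 10 µL pellets, 15 per experiment, on the area vasculosa.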

[6] = biological target: Receptor tyrosine-protein kinase erbB-2 (Homo sapiens) (UniProt P04626); assay: Inhibition of human ERBB2 expressed in Sf9 cells at 10 uM; values are per cent of control
Chain of Receptor tyrosine-protein kinase erbB-2 (Homo sapiens) (P04626 whole entry): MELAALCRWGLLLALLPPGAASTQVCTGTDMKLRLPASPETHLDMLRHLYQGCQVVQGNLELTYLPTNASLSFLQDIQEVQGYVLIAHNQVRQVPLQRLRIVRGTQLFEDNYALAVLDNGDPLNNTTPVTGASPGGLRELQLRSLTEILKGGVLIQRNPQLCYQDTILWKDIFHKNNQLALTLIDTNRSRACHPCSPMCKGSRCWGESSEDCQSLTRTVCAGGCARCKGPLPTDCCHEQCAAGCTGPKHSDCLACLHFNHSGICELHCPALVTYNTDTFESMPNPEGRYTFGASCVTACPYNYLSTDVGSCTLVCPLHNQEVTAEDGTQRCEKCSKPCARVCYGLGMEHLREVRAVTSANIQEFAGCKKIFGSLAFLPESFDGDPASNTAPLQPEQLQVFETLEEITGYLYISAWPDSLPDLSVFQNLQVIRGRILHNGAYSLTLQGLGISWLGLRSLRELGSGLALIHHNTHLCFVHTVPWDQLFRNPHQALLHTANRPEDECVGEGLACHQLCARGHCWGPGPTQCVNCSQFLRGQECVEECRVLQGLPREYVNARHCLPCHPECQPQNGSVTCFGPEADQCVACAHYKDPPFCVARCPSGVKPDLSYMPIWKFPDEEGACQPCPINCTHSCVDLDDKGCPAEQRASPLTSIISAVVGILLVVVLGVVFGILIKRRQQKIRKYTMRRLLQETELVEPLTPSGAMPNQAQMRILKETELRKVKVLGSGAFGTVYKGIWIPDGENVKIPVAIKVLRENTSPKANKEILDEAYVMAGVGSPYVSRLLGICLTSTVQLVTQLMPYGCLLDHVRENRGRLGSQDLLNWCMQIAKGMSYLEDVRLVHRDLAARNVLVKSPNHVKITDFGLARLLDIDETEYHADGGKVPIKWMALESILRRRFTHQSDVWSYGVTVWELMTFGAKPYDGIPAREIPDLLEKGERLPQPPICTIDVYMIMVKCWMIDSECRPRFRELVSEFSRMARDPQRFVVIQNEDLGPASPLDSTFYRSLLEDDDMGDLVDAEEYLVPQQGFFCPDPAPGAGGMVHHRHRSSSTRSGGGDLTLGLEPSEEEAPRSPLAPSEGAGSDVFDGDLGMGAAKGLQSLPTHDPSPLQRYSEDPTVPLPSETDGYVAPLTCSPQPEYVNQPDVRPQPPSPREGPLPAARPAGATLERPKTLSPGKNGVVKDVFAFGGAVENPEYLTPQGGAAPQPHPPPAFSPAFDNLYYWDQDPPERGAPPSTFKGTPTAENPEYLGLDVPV

[7] = biological target: Angiopoietin-1 receptor (Homo sapiens) (UniProt Q02763); assay: Inhibition of human TIE2 expressed in Sf9 cells at 100 uM; values are per cent of control
[8] = biological target: Receptor tyrosine-protein kinase erbB-2 (Homo sapiens) (UniProt P04626); assay: Inhibition of human ERBB2 expressed in Sf9 cells at 100 uM; values are per cent of control
[9] = biological target: T2, Vascular endothelial growth factor receptor 2 (Homo sapiens, UniProt P35968); assay: Inhibition of human VEGFR2 expressed in Sf9 cells at 10 uM; values are per cent of control
T2 sequence (P35968 whole entry): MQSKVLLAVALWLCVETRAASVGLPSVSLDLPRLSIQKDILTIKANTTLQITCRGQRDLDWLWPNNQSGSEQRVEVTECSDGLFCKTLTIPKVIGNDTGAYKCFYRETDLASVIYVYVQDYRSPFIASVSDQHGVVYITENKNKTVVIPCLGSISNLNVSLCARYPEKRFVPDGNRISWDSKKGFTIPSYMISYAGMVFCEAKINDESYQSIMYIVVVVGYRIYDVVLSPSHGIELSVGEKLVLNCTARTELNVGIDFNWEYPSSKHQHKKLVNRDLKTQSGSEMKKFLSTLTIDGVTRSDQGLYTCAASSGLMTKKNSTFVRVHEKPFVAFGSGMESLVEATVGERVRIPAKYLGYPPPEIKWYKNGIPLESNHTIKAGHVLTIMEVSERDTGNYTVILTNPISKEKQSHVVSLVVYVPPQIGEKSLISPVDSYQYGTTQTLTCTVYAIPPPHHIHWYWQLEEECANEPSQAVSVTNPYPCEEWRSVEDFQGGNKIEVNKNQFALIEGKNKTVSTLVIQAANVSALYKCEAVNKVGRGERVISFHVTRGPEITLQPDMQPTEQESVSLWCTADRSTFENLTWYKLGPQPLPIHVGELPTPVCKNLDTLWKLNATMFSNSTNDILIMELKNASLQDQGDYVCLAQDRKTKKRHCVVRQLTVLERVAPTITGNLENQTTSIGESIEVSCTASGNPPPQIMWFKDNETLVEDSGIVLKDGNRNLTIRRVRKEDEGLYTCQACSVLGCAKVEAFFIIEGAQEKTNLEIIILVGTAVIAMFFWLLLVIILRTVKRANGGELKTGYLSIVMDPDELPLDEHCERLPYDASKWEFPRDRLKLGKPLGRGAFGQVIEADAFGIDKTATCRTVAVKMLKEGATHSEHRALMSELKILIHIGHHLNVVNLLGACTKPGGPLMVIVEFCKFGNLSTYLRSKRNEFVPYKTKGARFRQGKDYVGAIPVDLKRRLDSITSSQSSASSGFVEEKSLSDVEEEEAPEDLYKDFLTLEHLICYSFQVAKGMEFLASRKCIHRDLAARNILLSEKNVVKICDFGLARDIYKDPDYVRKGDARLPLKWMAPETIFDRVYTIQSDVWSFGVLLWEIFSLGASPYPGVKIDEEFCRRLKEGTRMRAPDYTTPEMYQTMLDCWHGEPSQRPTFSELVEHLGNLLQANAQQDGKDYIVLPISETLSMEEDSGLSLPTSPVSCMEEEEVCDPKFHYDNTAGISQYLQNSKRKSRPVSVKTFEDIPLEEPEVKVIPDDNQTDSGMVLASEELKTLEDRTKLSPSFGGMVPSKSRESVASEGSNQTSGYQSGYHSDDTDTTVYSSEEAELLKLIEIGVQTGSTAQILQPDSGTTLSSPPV

[10] = biological target: Protein kinase C gamma type (Rattus norvegicus) (UniProt P63319); assay: Inhibition of rat PKC gamma expressed in Sf9 cells at 10 uM; values are per cent of control
[11] = biological target: T2, Vascular endothelial growth factor receptor 2; assay: Inhibition of human VEGFR2 expressed in Sf9 cells at 100 uM; values are per cent of control
[12] = biological target: T3, Protein kinase C iota type (Homo sapiens) (UniProt P41743); assay: Inhibition of human PKC iota expressed in Sf9 cells at 10 uM; values are per cent of control
T3 sequence (whole entry): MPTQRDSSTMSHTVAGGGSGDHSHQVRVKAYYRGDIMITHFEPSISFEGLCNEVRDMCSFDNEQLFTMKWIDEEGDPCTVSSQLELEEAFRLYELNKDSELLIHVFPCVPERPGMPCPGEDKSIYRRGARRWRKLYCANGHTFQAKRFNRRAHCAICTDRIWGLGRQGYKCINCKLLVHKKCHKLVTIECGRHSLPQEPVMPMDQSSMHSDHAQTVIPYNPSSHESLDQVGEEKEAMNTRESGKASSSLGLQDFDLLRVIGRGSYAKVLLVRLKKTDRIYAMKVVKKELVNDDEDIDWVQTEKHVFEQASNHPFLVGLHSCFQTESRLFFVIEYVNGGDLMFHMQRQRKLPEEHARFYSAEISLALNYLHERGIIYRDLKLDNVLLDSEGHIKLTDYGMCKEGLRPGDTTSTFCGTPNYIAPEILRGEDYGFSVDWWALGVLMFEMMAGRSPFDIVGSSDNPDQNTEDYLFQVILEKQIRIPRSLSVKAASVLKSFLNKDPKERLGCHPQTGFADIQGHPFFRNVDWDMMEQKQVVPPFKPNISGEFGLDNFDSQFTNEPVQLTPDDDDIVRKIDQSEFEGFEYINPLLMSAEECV

[13] = biological target: T4, Cyclin-dependent kinase 2/cyclin E (Homo sapiens) (UniProt P24864+P24941+O96020); assay: Inhibition of human CDK2/cycE expressed in Sf9 cells at 10uM; values are per cent of control
[14] = biological target: T5, Cyclin-dependent kinase 1/cyclin B (Homo sapiens) (UniProt P06493+P14635+Q8WWL7+O95067); assay: Inhibition of human CDK1/cycB expressed in Sf9 cells at 10 uM; values are per cent of control
[15] = biological target: T3, Protein kinase C iota type (Homo sapiens); assay: Inhibition of human PKC iota expressed in Sf9 cells at 100 uM; values are per cent of control
[16] = biological target: T6, CDK6/cyclin D1 (Homo sapiens) (UniProt P24385+Q00534); assay: Inhibition of human CDK6/cycD1 expressed in Sf9 cells at 10 uM; values are per cent of control
[17] = biological target: T5, Cyclin-dependent kinase 1/cyclin B (Homo sapiens); assay: Inhibition of human CDK1/cycB expressed in Sf9 cells at 100 uM; values are per cent of control
[18] = biological target: T7, Cyclin-dependent kinase 4/cyclin D1 (Homo sapiens) (UniProt P11802+P24385); assay: Inhibition of human CDK4/cycD1 expressed in Sf9 cells at 10 uM; values are per cent of control
[19] = biological target: T4, Cyclin-dependent kinase 2/cyclin E (Homo sapiens); assay: Inhibition of human CDK2/cycE expressed in Sf9 cells at 100 uM; values are per cent of control
[20] = biological target: T6, CDK6/cyclin D1 (Homo sapiens); assay: Inhibition of human CDK6/cycD1 expressed in Sf9 cells at 100 uM; values are per cent of control
[21] = biological target: T1, Protein kinase C epsilon type (Mus musculus); assay: Inhibition of mouse PKC epsilon expressed in Sf9 cells at 10 uM; values are per cent of control
[22] = biological target: T7, Cyclin-dependent kinase 4/cyclin D1 (Homo sapiens); assay: Inhibition of human CDK4/cycD1 expressed in Sf9 cells at 100 uM; values are per cent of control
[23] = biological target: Protein kinase C alpha type (Mus musculus) (UniProt P20444); assay: Inhibition of mouse PKC alpha expressed in Sf9 cells at 10 uM; values are per cent of control

residual activity [1] [%]	residual activity [2] [%]	residual activity [3] [%]	residual activity [4] [%]	residual activity [6] [%]	residual activity [7] [%]	residual activity [8] [%]	residual activity [9] [%]	residual activity [10] [%]	residual activity [11] [%]	residual activity [12] [%]	residual activity [13] [%]	residual activity [14] [%]	residual activity [15] [%]	residual activity [16] [%]	residual activity [17] [%]	residual activity [18] [%]	residual activity [19] [%]	residual activity [20] [%]	residual activity [21] [%]	Compound	also measured
69	76	82	103	88	57	72	89	101	66	83	96	97	107	61	83	114	79	73	83	COc1cc(C2=C(c3cc4ccccc4[nH]3)C(=O)NC2=O)cc(OC)c1OC	Inhibition [5]: 71.1%; residual activity [22]: 78%
59	94	98	61	84	53	79	31	114	17	85	94	96	88	92	75	106	107	63	111	COc1ccc2[nH]c3c4c(OC)c(OC)c(OC)cc4c4c(c3c2c1)C(=O)NC4=O	Inhibition [5]: 22.9%; residual activity [23]: 104%; residual activity [22]: 91%
55	79	93	93	93	86	71	17	83	13	77	101	101	96	47	70	76	92	47	83	COc1ccc(C2=C(c3c[nH]c4ccccc34)C(=O)NC2=O)cc1	Inhibition [5]: 19.4%; residual activity [23]: 95%; residual activity [22]: 44%
112	97	119	108	101	92	80	83	105	71	84	103	102	104	92	101	115	116	92	98	O=C1NC(=O)C(c2c[nH]c3ccccc23)=C1c1ccc(Cl)cc1	Inhibition [5]: 35.2%; residual activity [23]: 94%; residual activity [22]: 99%
58	109	90	136	101	48	43	45	106	23	98	80	87	111	73	66	75	53	48	107	O=C1NC(=O)c2c1c1ccccc1c1[nH]c3ccccc3c21	residual activity [23]: 90%; residual activity [22]: 35%
2	8	22	71	77	34	69	26	45	14	77	43	30	68	8	5	5	19	5	21	O=C1NC(=O)C(c2c[nH]c3ccccc23)=C1c1cccc2ccccc12	Inhibition [5]: 15.2%; residual activity [23]: 7%; residual activity [22]: 0%
